According to ChEMBL document CHEMBL4265975, “Synthesis, biological evaluation and molecular modeling of a novel series of fused 1,2,3-triazoles as potential anti-coronavirus agents” (Bioorg Med Chem Lett, 2018):
pEC50: −log10 of the molar value.

Experiments:
Human adenovirus 2 = experiment: Antiviral activity against Human adenovirus 2 infected in human HEL cells assessed as inhibition of virus-induced cytopathic effect after 3 days by microscopic method; type: functional, organism-based; settings: Human mastadenovirus C, 72 h
Outline: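 HEL cells were infected with adenovirus 2 for 2 h. Residual virus was then removed and the cells were incubated with medium containing graded compound concentrations for 3 days at 37°C. Virus-induced cytopathogenicity was scored microscopically.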

Human alphaherpesvirus 1 [1] = experiment: Antiviral activity against acyclovir-resistant TK-defecient Herpes simplex virus 1 KOS infected in human HEL cells assessed as inhibition of virus-induced cytopathic effect after 3 days by microscopic method; type: functional, organism-based; settings: Human alphaherpesvirus 1, KOS, 72 h
Vaccinia virus = experiment: Antiviral activity against Vaccinia virus infected in human HEL cells assessed as inhibition of virus-induced cytopathic effect after 3 days by microscopic method; type: functional, organism-based; settings: Orthopoxvirus vaccinia, 72 h
Human alphaherpesvirus 2 = experiment: Antiviral activity against Human herpesvirus 2 strain G infected in human HEL cells assessed as inhibition of virus-induced cytopathic effect after 3 days by microscopic method; type: functional, organism-based; settings: Human alphaherpesvirus 2, strain G, 72 h
[2] = Selectivity index, ratio of MCC for HEL cells to EC50 for Herpes simplex virus 1 KOS infected in HEL cells; type: toxicity, cell-based; settings: human, read-out: Selectivity Index
Outline: (§1)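 SI is MCC divided by EC50. […] MCC was measured in parallel on HEL cells seeded at 5 x 10^3 cells/well, as the lowest concentration causing microscopically visible alteration of cell morphology. The top concentration tested was 100 µM.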

[3] = Selectivity index, ratio of MCC for HEL cells to EC50 for Vaccinia virus infected in HEL cells; type: toxicity, cell-based; settings: human, read-out: Selectivity Index; outline: as §1
[4] = Selectivity index, ratio of MCC for HEL cells to EC50 for Human adenovirus 2 infected in HEL cells; type: toxicity, cell-based; settings: read-out: Selectivity Index; outline: as §1
Human coronavirus 229E = experiment: Antiviral activity against Human coronavirus 229E infected in HEL cells assessed as reduction in virus-induced pathogenicity after 3 days by microscopic method; type: functional, organism-based; settings: 72 h
[5] = Selectivity index, ratio of MCC for HEL cells to EC50 for Human coronavirus 229E infected in HEL cells; type: toxicity, cell-based; settings: read-out: Selectivity Index; outline: as §1
[6] = Selectivity index, ratio of MCC for HEL cells to EC50 for acyclovir-resistant TK-defecient Herpes simplex virus 1 KOS infected in HEL cells; type: toxicity, cell-based; settings: human, read-out: Selectivity Index; outline: as §1
Human alphaherpesvirus 1 [7] = experiment: Antiviral activity against Herpes simplex virus 1 KOS infected in human HEL cells assessed as inhibition of virus-induced cytopathic effect after 3 days by microscopic method; type: functional, organism-based; settings: Human alphaherpesvirus 1, KOS, 72 h
[8] = Selectivity index, ratio of MCC for HEL cells to EC50 for Herpes simplex virus 2 strain G infected in HEL cells; type: toxicity, cell-based; settings: human, read-out: Selectivity Index; outline: as §1
[9] = Cytotoxicity against HEL cells assessed as alteration in cell morphology after 3 days by microscopic method; type: cell-based; settings: human
Outline: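 HEL cells were seeded at 5 x 10^3 cells/well and exposed to graded compound concentrations, up to 100 μM, in parallel with the antiviral assay. Cell morphology was examined by light microscopy. MCC is the minimum concentration causing a microscopically detectable alteration of normal cell morphology.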

SMILES | pEC50 (Human adenovirus 2) | pEC50 (Human alphaherpesvirus 1 [1]) | pEC50 (Vaccinia virus) | pEC50 (Human alphaherpesvirus 2) | selectivity ratio [2] | selectivity ratio [3] | selectivity ratio [4] | pEC50 (Human coronavirus 229E) | selectivity ratio [5] | selectivity ratio [6] | pEC50 (Human alphaherpesvirus 1 [7]) | selectivity ratio [8] | MCC at 72 h [9] [µM]
CCOC(=O)C1(Cc2ccccc2)CN(c2ccccc2)Cc2nnn(Cc3ccc(Cl)c(Cl)c3)c21 (stereo not drawn) | < 4.00 | < 4.00 | < 4.00 | < 4.00 | > 8 | > 8 | > 8 | < 4.00 | > 8 | > 8 | < 4.00 | > 8 | > 100
CCOC(=O)C1(Cc2ccccc2)CN(c2ccccc2)Cc2nnn(Cc3cccc(Cl)c3)c21 (stereo not drawn) | < 4.00 | < 4.00 | < 4.00 | < 4.00 | > 8 | > 8 | > 8 | < 4.00 | > 8 | > 8 | < 4.00 | > 8 | > 100
CCOC(=O)C1(Cc2ccccc2)CN(c2ccccc2)Cc2nnn(CCCCCO)c21 (stereo not drawn) | < 4.00 | < 4.00 | < 4.00 | < 4.00 | > 8 | > 8 | > 8 | < 4.00 | > 8 | > 8 | < 4.00 | > 8 | > 100
CCOC(=O)C1(Cc2ccccc2)CN(c2ccccc2)Cc2nnn(Cc3cccc(F)c3)c21 (stereo not drawn) | < 4.00 | < 4.00 | < 4.00 | < 4.00 | > 8 | > 8 | > 8 | < 4.00 | > 8 | > 8 | < 4.00 | > 8 | ≥ 100
CCOC(=O)C1(Cc2ccccc2)CN(c2ccccc2)Cc2nnn(Cc3c(F)cccc3Cl)c21 (stereo not drawn) | < 4.00 | < 4.00 | < 4.00 | < 4.00 | > 8 | > 8 | > 8 | < 4.00 | > 8 | > 8 | < 4.00 | > 8 | > 100
CCOC(=O)C1(Cc2ccc(F)cc2)CN(c2ccccc2)Cc2nnn(Cc3cccc(F)c3)c21 (stereo not drawn) | < 4.00 | < 4.00 | < 4.00 | < 4.00 | > 8 | > 8 | > 8 | < 4.00 | > 8 | > 8 | < 4.00 | > 8 | > 100
CCOC(=O)C1(Cc2ccc(F)cc2)CN(c2ccccc2)Cc2nnn(Cc3ccc(Cl)c(Cl)c3)c21 (stereo not drawn) | < 4.00 | < 4.00 | < 4.00 | < 4.00 | > 8 | > 8 | > 8 | 5.02 | > 8 | > 8 | < 4.00 | > 8 | > 100
CCOC(=O)C1(Cc2ccccc2)CN(c2ccccc2)Cc2nnn(CCc3ccc(OC)cc3)c21 (stereo not drawn) | < 4.00 | < 4.00 | < 4.00 | < 4.00 | > 8 | > 8 | > 8 | < 4.00 | > 8 | > 8 | < 4.00 | > 8 | ≥ 20
CCOC(=O)C1(Cc2ccccc2)CN(c2ccccc2)Cc2nnn(Cc3ccccc3Cl)c21 (stereo not drawn) | < 4.00 | < 4.00 | < 4.00 | < 4.00 | > 8 | > 8 | > 8 | < 4.00 | > 8 | > 8 | < 4.00 | > 8 | > 100
COc1ccccc1CCn1nnc2c1CCN(c1ccccc1)C2 | < 4.00 | < 4.00 | < 4.00 | < 4.00 | > 8 | > 8 | > 8 | < 4.00 | > 8 | > 8 | < 4.00 | > 8 | ≥ 100
CCOC(=O)C1(Cc2ccccc2)CN(c2ccccc2)Cc2nnn(Cc3ccc(Cl)cc3)c21 (stereo not drawn) | < 4.00 | < 4.00 | < 4.00 | < 4.00 | > 8 | > 8 | > 8 | < 4.00 | > 8 | > 8 | < 4.00 | > 8 | > 100
CCOC(=O)C1(Cc2ccccc2)CN(c2ccccc2)Cc2nnn(CCc3cc4ccccc4[nH]3)c21 (stereo not drawn) | < 4.00 | < 4.00 | < 4.00 | < 4.00 | > 8 | > 8 | > 8 | 5.02 | > 8 | > 8 | < 4.00 | > 8 | > 100
COc1ccc(CCn2nnc3c2CCN(c2ccccc2)C3)cc1 | < 4.00 | < 4.00 | < 4.00 | < 4.00 | > 8 | > 8 | > 8 | < 4.00 | > 8 | > 8 | < 4.00 | > 8 | > 100
CCCCCCCCn1nnc2c1C(Cc1ccccc1)(C(=O)OCC)CN(c1ccccc1)C2 (stereo not drawn) | < 4.00 | < 4.00 | < 4.00 | < 4.00 | > 8 | > 8 | > 8 | < 4.00 | > 8 | > 8 | < 4.00 | > 8 | ≥ 20
CCOC(=O)C1(Cc2ccccc2)CN(c2ccccc2)Cc2nnn(Cc3ccc(F)cc3)c21 (stereo not drawn) | < 4.00 | < 4.00 | < 4.00 | < 4.00 | > 8 | > 8 | > 8 | 5.05 | > 8 | > 8 | < 4.00 | > 8 | ≥ 100
CCOC(=O)C1(Cc2ccccc2)CN(c2ccccc2)Cc2nnn(CCc3ccccc3OC)c21 (stereo not drawn) | < 4.00 | < 4.00 | < 4.00 | < 4.00 | > 8 | > 8 | > 8 | < 4.00 | > 8 | > 8 | < 4.00 | > 8 | ≥ 100
CCOC(=O)C1(Cc2ccccc2)CN(c2ccccc2)Cc2nnn(Cc3ccco3)c21 (stereo not drawn) | < 4.00 | < 4.00 | < 4.00 | < 4.00 | > 8 | > 8 | > 8 | < 4.00 | > 8 | > 8 | < 4.00 | > 8 | 100
c1ccc(N2CCc3c(nnn3CC3CC3)C2)cc1 | < 4.00 | < 4.00 | < 4.00 | < 4.00 | > 8 | > 8 | > 8 | < 4.00 | > 8 | > 8 | < 4.00 | > 8 | > 100
Nc1nc2c(ncn2COCCO)c(=O)[nH]1 [ACYCLOVIR] |  |  | < 3.60 |  |  |  |  |  |  |  |  |  | > 250
O=c1[nH]c(=O)n([C@H]2C[C@H](O)[C@@H](CO)O2)cc1/C=C/Br [BRIVUDINE] |  |  | 5.42 |  |  |  |  |  |  |  |  |  | > 250
Nc1ccn(C[C@@H](CO)OCP(=O)(O)O)c(=O)n1 [CIDOFOVIR] | 4.66 | 5.55 | 4.07 | 5.47 |  |  |  |  |  |  | 5.35 |  | > 250
Nc1nc2c(ncn2COC(CO)CO)c(=O)[nH]1 [GANCICLOVIR] |  |  | < 4.00 |  |  |  |  |  |  |  |  |  | > 100
Nc1ccn([C@H]2CC[C@@H](CO)O2)c(=O)n1 [ZALCITABINE] | 4.30 |  |  |  |  |  |  |  |  |  |  |  | > 250
